Test results taken from ChEMBL document CHEMBL1146087, “1,4-Benzodiazepines as inhibitors of respiratory syncytial virus” (J Med Chem, 2006).
pIC50: −log10 of the molar value.

Experiments:
[1] = tested on: Respiratory syncytial virus; assay: Antiviral activity against RSV RSS in Hep2 cells by whole cell XTT assay; assay type: functional, organism-based; conditions: human respiratory syncytial virus, HEp-2
Summary of the method: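 Primary whole-cell assay with XTT read-out of infected cells. Parallel cultures without virus were run to measure compound cytotoxicity. IC50 values were derived.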

HEp-2 = assay: Cytotoxicity against Hep2 cell at 50 uM; assay type: functional, cell-based; conditions: Homo sapiens
Summary of the method: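 Run alongside the whole-cell antiviral XTT assay, without virus, to measure compound toxicity to the cells. The read-out is XTT.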

[2] = Cmax in Sprague-Dawley rat at 20 mg/kg, po; assay type: ADME, organism-based; set-up: dose 20 mg/kg, route oral; conditions: in vivo
[3] = Tmax in Sprague-Dawley rat at 20 mg/kg, po; assay type: ADME, organism-based; set-up: dose 20 mg/kg, route oral; conditions: in vivo
[4] = Half life in Sprague-Dawley rat at 20 mg/kg, po; assay type: ADME, organism-based; set-up: dose 20 mg/kg, route oral; conditions: in vivo
[5] = Apparent oral clearance in Sprague-Dawley rat at 20 mg/kg, po; assay type: ADME, organism-based; set-up: dose 20 mg/kg, route oral; conditions: in vivo
Rattus norvegicus = assay: Volume of distribution in Sprague-Dawley rat at 20 mg/kg, po; assay type: ADME, organism-based; set-up: dose 20 mg/kg, route oral; conditions: in vivo
[6] = tested on: Respiratory syncytial virus; assay: Antiviral activity against RSV RSS in Hep2 cells by ELISA; assay type: functional, organism-based; conditions: human respiratory syncytial virus, HEp-2
[7] = tested on: Respiratory syncytial virus; assay: Antiviral activity against RSV Long in Hep2 cells by ELISA; assay type: functional, organism-based; conditions: human respiratory syncytial virus, HEp-2
[8] = tested on: Respiratory syncytial virus; assay: Antiviral activity against RSV B in Hep2 cells by ELISA; assay type: functional, organism-based; conditions: human respiratory syncytial virus, HEp-2
[9] = tested on: Respiratory syncytial virus; assay: Antiviral activity against RSV RSS in Hep2 cells by plaque assay; assay type: functional, organism-based; conditions: human respiratory syncytial virus, HEp-2
[10] = tested on: Respiratory syncytial virus; assay: Antiviral activity against RSV Long in Hep2 cells by plaque assay; assay type: functional, organism-based; conditions: human respiratory syncytial virus, HEp-2
[11] = tested on: Respiratory syncytial virus; assay: Antiviral activity against RSV B in Hep2 cells by plaque assay; assay type: functional, organism-based; conditions: human respiratory syncytial virus, HEp-2

Compound	pIC50 [1]	Activity (HEp-2)	also measured
COc1cc2c(cc1OC)C(c1ccccc1)=NC(NC(=O)c1ccccc1OC)C(=O)N2 (stereo unspecified)	< 4.30	Not toxic	–
CCN(CC)C(=O)NC1N=C(c2ccccc2)c2ccccc2NC1=O (stereo unspecified)	4.68	Not toxic	–
COc1ccc2c(c1)C(c1ccccc1)=NC(NC(=O)c1ccccc1OC)C(=O)N2 (stereo unspecified)	< 4.30	Not toxic	–
COc1ccccc1C(=O)NC1N=C(c2ccccc2)c2ccc(C)cc2NC1=O (stereo unspecified)	4.72	Not toxic	–
O=C(NC1N=C(c2ccccc2)c2ccccc2NC1=O)c1ccco1 (stereo unspecified)	5.49	Not toxic	–
COc1ccc(C2=NC(NC(=O)c3ccccc3OC)C(=O)Nc3ccccc32)cc1 (stereo unspecified)	< 4.30	Not toxic	–
O=C(NC1N=C(c2ccccc2)c2ccccc2NC1=O)c1ccc(N2CCOCC2)cc1Cl (stereo unspecified)	5.47	Not toxic	–
COc1cc([N+](=O)[O-])ccc1C(=O)NC1N=C(c2ccccc2)c2ccccc2NC1=O (stereo unspecified)	–	Not toxic	Cmax [2]: 1670 ng/mL; Tmax [3]: 3 h; half-life [4]: 348 min; CL/F [5]: 18.8 mL/min/kg; Vdss (Rattus norvegicus): 9.8 L/kg; pIC50 [6]: 5.60; pIC50 [7]: 5.92; pIC50 [8]: 5.89; pIC50 [9]: 5.74; pIC50 [10]: 6.05; pIC50 [11]: > 6.52
CN(C)c1ccccc1C(=O)NC1N=C(c2ccccc2)c2ccccc2NC1=O (stereo unspecified)	5.32	Not toxic	–
O=C(NC1N=C(C2CCCCC2)c2ccccc2NC1=O)c1ccco1 (stereo unspecified)	< 4.30	Not toxic	–
O=C(Nc1ccccc1F)NC1N=C(C2CCCCC2)c2ccccc2NC1=O (stereo unspecified)	< 4.30	Not toxic	–
O=C(NC1N=C(c2ccccc2F)c2cc(Cl)ccc2NC1=O)c1ccco1 (stereo unspecified)	4.38	Not toxic	–
O=C(NC1N=C(c2ccccc2)c2ccccc2NC1=O)c1ccc([N+](=O)[O-])cc1 (stereo unspecified)	5.17	Not toxic	–
O=C1Nc2ccccc2C(c2ccccc2)=NC1NC(=O)C1CCCO1 (stereo unspecified)	4.76	Not toxic	–
COc1cc(S(C)(=O)=O)ccc1C(=O)NC1N=C(c2ccccc2)c2ccccc2NC1=O (stereo unspecified)	5.70	Not toxic	–
O=C(NC1N=C(c2ccccc2)c2ccccc2NC1=O)c1ccccc1 (stereo unspecified)	5.26	Not toxic	–
O=C(NC1N=C(c2ccccc2)c2ccccc2NC1=O)c1ccccc1CN1CCOCC1 (stereo unspecified)	4.68	Not toxic	–
COc1cc([N+](=O)[O-])ccc1C(=O)N(C)C1N=C(c2ccccc2)c2ccccc2NC1=O (stereo unspecified)	4.60	Not toxic	–
COc1ccc(F)cc1C(=O)NC1N=C(c2ccccc2)c2ccccc2NC1=O (stereo unspecified)	5.82	Not toxic	Cmax [2]: 10.3 ng/mL; Tmax [3]: 3.33 h; CL/F [5]: 981 mL/min/kg
O=C(NC1N=C(c2ccccc2)c2ccccc2NC1=O)c1cccc(C(F)(F)F)c1 (stereo unspecified)	5.12	Not toxic	–
COc1ccc(C(=O)NC2N=C(C)c3ccccc3NC2=O)cc1 (stereo unspecified)	< 4.30	Not toxic	–
O=C(NC1N=C(c2ccccc2)c2ccccc2NC1=O)c1cccs1 (stereo unspecified)	5.25	Not toxic	–
CCOc1ccccc1C(=O)NC1N=C(c2ccccc2)c2ccccc2NC1=O (stereo unspecified)	5.44	Not toxic	–
COc1ccccc1C(=O)NC1N=C(c2ccccc2F)c2cc(Cl)ccc2NC1=O (stereo unspecified)	4.58	Not toxic	–
COc1ccccc1C(=O)NC1N=C(c2cccc(C(F)(F)F)c2)c2ccccc2NC1=O (stereo unspecified)	4.78	Not toxic	–
COc1ccccc1C(=O)NC1N=C(c2ccccc2)c2cc(Cl)ccc2NC1=O (stereo unspecified)	5.21	Not toxic	–
CNc1ccccc1C(=O)NC1N=C(c2ccccc2)c2ccccc2NC1=O (stereo unspecified)	5.02	Not toxic	–
O=C(NC1N=C(c2cccc(C(F)(F)F)c2)c2ccccc2NC1=O)c1ccco1 (stereo unspecified)	4.73	Not toxic	–
O=C1Nc2ccccc2C(c2ccccc2)=NC1NC(=O)N1CCOCC1 (stereo unspecified)	5.01	Not toxic	–
